The source of these data is ChEMBL document CHEMBL3853320, “Discovery of Imidazoquinolines as a Novel Class of Potent, Selective, and in Vivo Efficacious Cancer Osaka Thyroid (COT) Kinase Inhibitors” (J Med Chem, 2016).

Each structure is given as a SMILES string. Converted amounts (≈) assume the structure as drawn.

Series [1] is described as follows: Drug metabolism in Sprague-Dawley rat liver S9 fraction assessed as 1-(2-(1-morpholinopropan-2-ylamino)benzo[d]thiazol-6-yl)-8-(pyridin-4-yl)-1H-imidazo[4,5-c][1,7]naphthyridin-4(5H)-one metabolite formation in presence of aldehyde oxidase inhibitor raloxifene at 10 uM. Type of series: ADME, subcellular. The note with it: s9, 10 µM. The method, boiled down:
(§1)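 M1 formation was measured in liver S9 incubations with no NADPH added, in the presence of the aldehyde oxidase inhibitor raloxifene. The rat S9 fraction received 10 μM raloxifene. The human S9 fraction was tested at two raloxifene concentrations.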

Series [2] is described as follows: Drug metabolism in human liver S9 fraction assessed as 1-(2-(1-morpholinopropan-2-ylamino)benzo[d]thiazol-6-yl)-8-(pyridin-4-yl)-1H-imidazo[4,5-c][1,7]naphthyridin-4(5H)-one metabolite formation in presence of aldehyde oxidase inhibitor raloxifene. It counts as ADME, subcellular. The method, boiled down:
as §1

Series [3] concerns the target T1, Mitogen-activated protein kinase kinase kinase 8 (Homo sapiens, UniProt P41279). The series is described as follows: Inhibition of human COT (66 to 395 residues) expressed in Sf21 cells using 5-Fluo-Ahx-AGAGSGQLIDSNleANSFVGTR-NH2 as substrate after 60 mins by caliper microfluidic mobility shift assay.
For series [4], the target named is T1, Mitogen-activated protein kinase kinase kinase 8. The experiment in a line: Inhibition of COT in LPS-stimulated human PBMC assessed as reduction in ERK1/2 phosphorylation incubated for 60 mins followed by LPS stimulation for 12 mins by flow cytometric analysis. The method, boiled down:
(§2)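 Primary human PBMCs were stimulated with LPS. Read-outs were pERK, TNFα release, or p65 phosphorylation, each reported as IC50.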
A general note: A flow cytometer gives signals particle by particle.

For series [5] the target is unchanged. The series is described as follows: Inhibition of COT in LPS-stimulated human PBMC assessed as reduction in TNFalpha release incubated for 1 hr followed by stimulation with LPS for 4 hrs by HTRF assay. Summed up: as §2
Series [6] in a line: Octanol-water partition coefficient, log P of the compound by shake-flask method. Type of series: physicochemical.
A short description of series [7]: Clearance in wild type Sprague-Dawley rat plasma at 1 mg/kg, iv. Type of series: ADME, organism-based. The method, boiled down:
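Male wild-type Sprague–Dawley rats were given 1 mg/kg intravenously. Clearance was derived from plasma.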

Series [8] addresses T1, Mitogen-activated protein kinase kinase kinase 8. The experiment in a line: Inhibition of COT in LPS-stimulated human whole blood assessed as reduction in TNFalpha release incubated for 30 mins followed by stimulation with LPS for 3 hrs by HTRF assay. It counts as tissue-based. Summed up:
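Human whole blood was stimulated with LPS, and TNFα release was measured as IC50.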
On the technique in general: TR-FRET usually uses a lanthanide donor and a delayed reading to cut background.

Series [9] is described as follows: Equilibrium solubility of the compound at pH 6.8 after 16 hrs by mass spectrometric analysis. Type of series: physicochemical. The conditions noted are these: buffer.
Series [10] can be described thus: Equilibrium solubility of the compound at pH 4 after 16 hrs by mass spectrometric analysis. The note with it: buffer. Type of series: physicochemical.
The nature of series [11]: Protein binding in human plasma at 5 uM after 4 hrs by rapid equilibrium dialysis method. Type of series: ADME, cell-free. The note with it: read-out: PPB (converted).
Series [12] can be described thus: Half life in wild type Sprague-Dawley rat liver microsomes at 5 uM preincubated for 3 mins followed by NADPH addition measured after 1 hr by HPLC/MS analysis. It counts as ADME. (Microsomes from liver hold many membrane-bound enzymes, among them those of drug oxidation.)
Series [13] in a line: Drug metabolism in Sprague-Dawley rat liver S9 fraction assessed as 1-(2-(1-morpholinopropan-2-ylamino)benzo[d]thiazol-6-yl)-8-(pyridin-4-yl)-1H-imidazo[4,5-c][1,7]naphthyridin-4(5H)-one metabolite formation in absence of NADPH after 5 to 120 mins by LC/MS/MS analysis. Type of series: ADME. The method, boiled down:
(§3)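 Rat or human liver S9 fractions were incubated without NADPH cofactor. Loss of parent and formation of the 4-oxo metabolite M1 were monitored.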

A short description of series [14]: Metabolic stability in bile-duct cannulated Sprague-Dawley rat assessed as parent compound remaining in feces at 3 mg/kg, iv measured over 8 hrs post dose. Type of series: ADME, organism-based. The note with it: read-out: Stability. Summed up:
(§4)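 Bile-duct cannulated rats dosed in vivo. Parent and metabolites in each matrix were expressed as relative peak areas of the drug-related components detected, at the stated sampling time or collection period post dose.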

Series [15] in a line: Metabolic stability in Sprague-Dawley rat liver microsomes assessed as parent compound remaining at 5 uM after 1 hr in presence of NADPH by HPLC/MS analysis. It counts as ADME. The note with it: read-out: Stability.
Series [16] can be described thus: Metabolic stability in bile-duct cannulated Sprague-Dawley rat assessed as parent compound remaining in blood at 3 mg/kg, iv measured 1 hr post dose. The note with it: read-out: Stability. Type of series: ADME, organism-based.
Series [17] is described as follows: Metabolic stability in bile-duct cannulated Sprague-Dawley rat assessed as parent compound remaining in blood at 3 mg/kg, iv measured 4 hrs post dose. It counts as ADME, organism-based. The conditions noted are these: read-out: Stability. The method, boiled down: as §4
Series [18] can be described thus: Metabolic stability in bile-duct cannulated Sprague-Dawley rat assessed as parent compound remaining in bile at 3 mg/kg, iv measured over 8 hrs post dose. Type of series: ADME, organism-based. The conditions noted are these: read-out: Stability.
Series [19] is described as follows: Metabolic stability in bile-duct cannulated Sprague-Dawley rat assessed as parent compound remaining in urine at 3 mg/kg, iv measured over 8 hrs post dose. Type of series: ADME, organism-based. The conditions noted are these: read-out: Stability. The method, boiled down:
as §4

A short description of series [20]: Drug excretion in bile-duct cannulated Sprague-Dawley rat bile at 3 mg/kg, iv. Type of series: ADME, organism-based. The note with it: read-out: Drug excretion.
Series [21] is described as follows: Drug excretion in bile-duct cannulated Sprague-Dawley rat urine at 3 mg/kg, iv. Type of series: ADME, organism-based. The note with it: read-out: Drug excretion.
Series [22] can be described thus: Drug excretion in bile-duct cannulated Sprague-Dawley rat kidney at 3 mg/kg, iv measured 8 hrs post dose. It counts as ADME, organism-based. The conditions noted are these: in vivo.
Series [23] is described as follows: Drug excretion in bile-duct cannulated Sprague-Dawley rat liver at 3 mg/kg, iv measured 8 hrs post dose. Type of series: ADME, organism-based. The conditions noted are these: in vivo.
A short description of series [24]: Drug excretion in bile-duct cannulated Sprague-Dawley rat feces at 3 mg/kg, iv measured 8 hrs post dose. The note with it: read-out: Drug excretion. Type of series: ADME, organism-based.
The nature of series [25]: Drug metabolism in human liver S9 fraction assessed as 1-(2-(1-morpholinopropan-2-ylamino)benzo[d]thiazol-6-yl)-8-(pyridin-4-yl)-1H-imidazo[4,5-c][1,7]naphthyridin-4(5H)-one metabolite formation in absence of NADPH after 5 to 120 mins by LC/MS/MS analysis. It counts as ADME. Summed up:
as §3

T1 sequence (P41279 whole entry, the tested form may be a part): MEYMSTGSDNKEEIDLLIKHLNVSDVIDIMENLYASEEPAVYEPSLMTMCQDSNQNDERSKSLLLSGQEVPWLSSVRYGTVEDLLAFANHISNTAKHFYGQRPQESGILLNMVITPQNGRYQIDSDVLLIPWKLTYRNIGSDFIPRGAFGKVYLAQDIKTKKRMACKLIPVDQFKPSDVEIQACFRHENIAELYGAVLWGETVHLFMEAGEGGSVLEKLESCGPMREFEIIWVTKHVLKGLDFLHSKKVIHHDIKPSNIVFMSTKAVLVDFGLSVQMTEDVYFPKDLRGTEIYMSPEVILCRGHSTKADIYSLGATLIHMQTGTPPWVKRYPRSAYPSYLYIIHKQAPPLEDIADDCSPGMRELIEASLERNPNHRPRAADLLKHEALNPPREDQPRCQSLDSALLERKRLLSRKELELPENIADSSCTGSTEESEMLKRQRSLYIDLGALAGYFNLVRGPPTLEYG

In the case of `O=C(c1ccc(OCCN2CCCCC2)cc1)c1c(-c2ccc(O)cc2)sc2cc(O)ccc12` [RALOXIFENE], the Drug metabolism result is on record as “Metabolite_Detected” in series [1] and “Metabolite_Notdetected” in series [2].
By IC50 is commonly meant the concentration needed to halve the response being measured. The logP is a log measure of how a compound divides between an organic and an aqueous phase. What is called clearance is a measure of how efficiently the substance is removed, as volume per time. A lower clearance goes with a low capacity for elimination. The thermodynamic solubility is solubility found after equilibrating the solid with the medium. As usually defined, the half-life is how long it takes for the measured level to halve. A high value points to slow decline. Regarding `CC(CN1CCOCC1)Nc1nc2ccc(-n3cnc4cnc5cnc(-c6ccncc6)cc5c43)cc2s1` (stereo not given), the IC50 in series [3] worked out at 0.009 µM; in [4], 0.08 µM; in [5], 0.07 µM; in [8], 0.6 µM. In [6], this molecule came in with a logP of 3.3. The same molecule returned a clearance in series [7] of 297 mL/min/kg. The values for the solubility (thermodynamic) at 16 h in series [9] and in series [10] were 60 µM (≈ 31.4 µg/mL) and more than 1000 µM, respectively. Also, the fraction unbound at 4 h, 5 µM in series [11] was 0.02. In series [12], this molecule returned a half-life at 5 µM of less than 3 min. Moreover, the Drug metabolism result in series [13] and in series [25] was “Metabolite_Detected” throughout. The dose excreted at 8 h was 37% in [14], 0% in series [18], 2% in series [19] and 0.33% in series [24]. For the same molecule, the remaining at 1 h, 5 µM in series [15] was found to be 16%. The remaining at 1 h in [16] turned out to be 49%. Besides, the remaining at 4 h in series [17] stood at 20%. Also, the dose excreted in series [20] worked out at 0.13%; in [21], 0.04%. In addition, the Drug excretion in series [22] and in series [23] was 0.002 %ID each time.
